Source: ChEMBL document CHEMBL4177684, “Design, synthesis, and biological evaluation of hydantoin bridged analogues of combretastatin A-4 as potential anticancer agents” (Bioorg Med Chem, 2017)

Key:
A2780 = assay: Antiproliferative activity against human A2780 cells by MTT assay; format: functional, cell-based
In short: (§1)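 Growth inhibition rate calculated per compound. IC₅₀ derived by curve fitting.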

[1] = Inhibition of pig brain tubulin polymerization measured every 1 min for 20 mins by spectrophotometric analysis; design: species or system Sus scrofa
MDA-MB-231 = assay: Antiproliferative activity against human MDA-MB-231 cells by MTT assay; format: functional, cell-based; in short: as §1
HeLa = assay: Antiproliferative activity against human HeLa cells by MTT assay; format: functional, cell-based; in short: as §1
HCT-116 = assay: Antiproliferative activity against human HCT116 cells by MTT assay; format: functional, cell-based; in short: as §1
[2] = Cytotoxicity against HOSEC at 50 uM by MTT assay relative to control; details: human
[3] = Cytotoxicity against HOSEC at 10 uM by MTT assay relative to control; details: human

| Compound | IC50 (A2780) | IC50 [1] | IC50 (MDA-MB-231) | IC50 (HeLa) | IC50 (HCT-116) | Activity [2] | Activity [3] |
| --- | --- | --- | --- | --- | --- | --- | --- |
| COc1ccc(/C=C\c2cc(OC)c(OC)c(OC)c2)cc1O [COMBRETASTATIN A4] | 5 nM | 6.6 µM | 2 nM | 7 nM |  |  |  |
| COc1ccc(N2C(=S)NC(=O)C2c2cc(OC)c(OC)c(OC)c2)cc1O (stereo not drawn) | > 50000 nM |  |  | > 50000 nM |  |  |  |
| COc1ccc(N2C(=O)N(C)C(=O)[C@H]2c2cc(OC)c(OC)c(OC)c2)cc1N | 97 nM |  | 125 nM | 81 nM | 157 nM |  |  |
| COc1cc(C2C(=O)NC(=O)N2c2ccc3ncccc3c2)cc(OC)c1OC (stereo not drawn) | > 50000 nM |  |  | > 50000 nM |  |  |  |
| COc1cc(C2C(=O)NC(=O)N2c2cc(OC)c(OC)c(OC)c2)cc(OC)c1OC (stereo not drawn) | > 50000 nM |  |  | > 50000 nM |  |  |  |
| COc1ccc(C2C(=O)NC(=O)N2c2cc(OC)c(OC)c(OC)c2)cc1O (stereo not drawn) | > 50000 nM |  |  | > 50000 nM |  |  |  |
| CC(=O)O[C@H]1C(=O)[C@@]2(C)[C@H]([C@H](OC(=O)c3ccccc3)[C@]3(O)C[C@H](OC(=O)[C@H](O)[C@@H](NC(=O)c4ccccc4)c4ccccc4)C(C)=C1C3(C)C)[C@]1(OC(C)=O)CO[C@@H]1C[C@@H]2O [PACLITAXEL] |  |  |  |  |  | 94% | 51% |
| COc1cc(C2C(=O)NC(=O)N2c2cnc3ccccc3c2)cc(OC)c1OC (stereo not drawn) | > 50000 nM |  |  | > 50000 nM |  |  |  |
| COc1ccc(N2C(=O)N(C)C(=O)C2c2cc(OC)c(OC)c(OC)c2)cc1F (stereo not drawn) | 555 nM |  | 452 nM | 516 nM | 527 nM |  |  |
| COc1ccc(N2C(=O)NC(=O)C2c2cc(OC)c(OC)c(OC)c2)cc1 (stereo not drawn) | 2140 nM |  |  | 2820 nM |  |  |  |
| COc1ccc(N2C(=O)NC(=O)C2c2cc(OC)c(OC)c(OC)c2)cc1F (stereo not drawn) | 745 nM |  | 727 nM | 771 nM | 630 nM |  |  |
| COc1cc(C2C(=O)NC(=O)N2c2ccc(C)c([N+](=O)[O-])c2)cc(OC)c1OC (stereo not drawn) | 2890 nM |  |  | 5450 nM |  |  |  |
| COc1cc(C2C(=O)NC(=O)N2c2ccc(C)c(N)c2)cc(OC)c1OC (stereo not drawn) | 1050 nM |  | 1170 nM | 933 nM | 988 nM |  |  |
| COc1ccc(N2C(=O)N(C)C(=O)[C@@H]2c2cc(OC)c(OC)c(OC)c2)cc1N | 305 nM |  | 582 nM | 399 nM | 355 nM |  |  |
| COc1ccc(N2C(=O)NC(=O)C2c2cc(OC)c(OC)c(OC)c2)cc1N (stereo not drawn) | 283 nM |  | 311 nM | 584 nM | 232 nM |  |  |
| COc1cc(C2C(=O)NC(=O)N2c2ccc(C)c(C)c2)cc(OC)c1OC (stereo not drawn) | 627 nM |  | 835 nM | 620 nM | 475 nM |  |  |
